Bioassay records (PubChem)
TCR-CD3 inh: inhibitors of human TCR-CD3 interaction; TAMRA-labeled TCR probe fluorescence, biochemical; inhibition, % at 9.4 µM; 0.37% of 360,000 active; AID 651800; in the data active = inhibition above about 19%;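 also: recombinant mutant TCR 2C K166C tagged with TAMRA read by polarization; 0% = receptor in buffer alone and 100% = receptor with positive control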
SIAE inh: blocks human sialic acid acetylesterase; Q9HAT2; SIAE FP-Rh probe binding, fluorescence polarization; 0.69% of 370,000 active; inhibition, % at 9.66 µM;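 active = inhibition above a cutoff: mean of compounds within the control limits plus 3 SD of those, cut at about 17% in these data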;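 also: 0% = plate median of compound wells and 100% = probe without SIAE protein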
HTRA1 inhibitor: blocks human HTRA1 serine peptidase; recombinant HTRA1, FP-rhodamine activity-based probe, fluorescence polarization; inhibition, % at 5.96 µM; 0.5% of 340,000 active; AID 504803; in the data active = inhibition above about 36%;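 also: 0% = enzyme with DMSO and 100% = wells lacking enzyme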
PRMT1 inh: PRMT1 (human) inhibition, primary screen; recombinant PRMT1, activity-based probe fluorescence polarization; inhibition, % at 2.79 µM; 1.3% of 370,000 active; AID 652257;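 active = inhibition above about 21% made by adding two undisclosed values, limit read from the data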
Target sequence (Q99873 whole entry, looked up): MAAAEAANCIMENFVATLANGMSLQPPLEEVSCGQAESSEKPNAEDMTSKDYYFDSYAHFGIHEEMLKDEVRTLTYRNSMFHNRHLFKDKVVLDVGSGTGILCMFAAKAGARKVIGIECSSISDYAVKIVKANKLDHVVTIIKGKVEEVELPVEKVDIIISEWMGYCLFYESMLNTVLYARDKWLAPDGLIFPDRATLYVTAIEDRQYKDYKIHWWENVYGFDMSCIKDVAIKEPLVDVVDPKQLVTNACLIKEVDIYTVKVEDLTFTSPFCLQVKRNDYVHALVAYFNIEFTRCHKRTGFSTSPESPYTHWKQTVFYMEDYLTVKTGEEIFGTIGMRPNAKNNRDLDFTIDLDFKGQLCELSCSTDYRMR
ABHD4 inh: inhibits mouse alpha/beta hydrolase domain 4; Q8VD66; purified mABHD4, FP-Rh probe fluorescence polarization; inhibition, % at 8.92 µM; 0.54% of 370,000 active; AID 720543;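 active = inhibition exceeding the mean over every tested compound plus 3 SD, cut at about 30% in these data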;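 also: 0% = plate median of compound wells and 100% = S159A mutant with DMSO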
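Test system: mouse ABHD4 enzyme, wild type. Reagent: FP-Rh fluorescent activity-based probe, added after compound pre-incubation. Timing: pre-incubation 45 min, probe exposure 60 min, at 25 °C. Technique: FP readout, ex 525 nm / em 598 nm. Benchmarks: high control S159A mutant with DMSO, low control median of compound wells.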
HTRA1 conf: confirmation of human HTRA1 inhibitors; AID 540248; shares compounds with HTRA1 inhibitor; inhibition, % at 5.96 µM; recombinant HTRA1, FP-rhodamine activity-based probe, fluorescence polarization; 66% of 1,600 active;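 active = mean inhibition over three repeats above a set limit taken from the earlier primary screen, cut at about 37% in these data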;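 also: 0% = HTRA1 with DMSO and 100% = wells lacking HTRA1; inhibitors block probe binding so polarization drops and inhibition rises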
* = called active by the depositor. A selection: hits, their analogues and other compounds. The true share with any hit is near 2.5%.

Screening O=C(Nc1ccc(F)cc1)OCc1cn(Cc2cc(F)cc(F)c2)nn1 returned SIAE inh 6.9, PRMT1 inh -6.6 and ABHD4 inh 1.4.
COc1cccc(N(C)C(=O)[C@@H](C2CC2)[C@@H](O)c2ccc(C(C)=O)cc2)c1 was read as SIAE inh 1.3, PRMT1 inh -0.9 and ABHD4 inh -2.1.
CCC[n+]1c(C)sc2c3c(ccc21)CCCC3 was read as HTRA1 inhibitor 45.7* and HTRA1 conf 49.9*.
For O=[N+]([O-])c1cc(Cl)c2cccnc2c1O the results were TCR-CD3 inh -0.5, SIAE inh 0.3, HTRA1 inhibitor 42.6*, PRMT1 inh 7.3, ABHD4 inh 10.1 and HTRA1 conf 51.6*.
`CCOC(=O)C1CCCN(C(=O)C2c3ccccc3Oc3ccccc32)C1` (stereo unspecified) gave TCR-CD3 inh 5.0, SIAE inh 4.5, HTRA1 inhibitor 52.9*, PRMT1 inh 11.2, ABHD4 inh 12.1 and HTRA1 conf -7.6.
For COCCCNC(=O)C[C@H]1C(=O)N(Cc2ccc(OC)cc2)C2=CCCCC[C@@]21C(=O)OC the results were SIAE inh -5.1, PRMT1 inh -11.5 and ABHD4 inh -7.3.
For O=C(O)C1Nc2c(Cl)cc(Cl)cc2C2C=CCC12 (stereo unspecified) the results were HTRA1 inhibitor 55.1* and HTRA1 conf 49.4*.
Screening CCOC(=O)COn1c(=O)c(-c2cccs2)[n+]([O-])c2ccccc21 returned TCR-CD3 inh -6.5, SIAE inh -0.5, HTRA1 inhibitor 42.0*, PRMT1 inh 7.5, ABHD4 inh 7.8 and HTRA1 conf 10.0.
Screening COC(=O)C1=C(C)NC(=O)/C1=C\c1cc(C)n(-c2cc(C)cc(C)c2)c1C returned TCR-CD3 inh -5.6, SIAE inh 3.3, HTRA1 inhibitor 53.2*, PRMT1 inh 7.0, ABHD4 inh 15.7 and HTRA1 conf 34.8.
O=C(NCCO)C(=O)NCC1CCCN1S(=O)(=O)c1cccs1 (stereo unspecified) was read as TCR-CD3 inh 0.9, SIAE inh 0.9, HTRA1 inhibitor 4.1, PRMT1 inh 2.6 and ABHD4 inh 2.3.
For OCCN(CCO)c1ccc(C(c2ccccc2Cl)c2ccc(N(CCO)CCO)cc2Cl)c(Cl)c1 the results were HTRA1 inhibitor 43.7* and HTRA1 conf 60.9*.
Screening CCCCC(=O)NC(c1cccs1)c1cc(Cl)c2cccnc2c1O (stereo unspecified) returned TCR-CD3 inh -3.9, SIAE inh 13.8, HTRA1 inhibitor 54.8*, PRMT1 inh -1.2, ABHD4 inh 8.6 and HTRA1 conf 54.9*.
`CCCN1CC(=O)N2[C@H](C[C@@]3(n4ccc5ccccc54)c4ccccc4N(S(=O)(=O)c4ccccc4)[C@@H]23)C1=O` gave SIAE inh -1.4, PRMT1 inh -4.5 and ABHD4 inh 5.6.
For CCC[C@H]1[C@@H](NC(=O)C2CCC2)CC[C@@]23CCCN2C(=O)CCC[C@@H]13 the results were SIAE inh 0.9, PRMT1 inh 2.5 and ABHD4 inh -5.5.
O=c1cc2oc3cc(O)c(O)cc3c(-c3ccccc3O)c-2cc1O was read as HTRA1 inhibitor 59.9* and HTRA1 conf 127.2*.
`O=Cc1ccc(O)c2ncccc12` gave HTRA1 inhibitor 36.4* and HTRA1 conf 60.0*.
Screening COc1ccc(CNCC#Cc2cccnc2)c(OC)c1 returned SIAE inh 6.3, PRMT1 inh 0.9 and ABHD4 inh 3.7.
C[C@H]1C(=O)CC[C@@]23CCCN2C(=O)CCC[C@@H]13 was read as SIAE inh 6.3, PRMT1 inh 6.1 and ABHD4 inh -8.4.
COc1ccc(N2CCN(CCCNC(=O)C3CCC(CNc4nc(=S)[nH]c5ccccc45)CC3)CC2)cc1 (stereo unspecified) was read as TCR-CD3 inh -12.8, SIAE inh 5.2, HTRA1 inhibitor 5.4, PRMT1 inh 1.0 and ABHD4 inh 3.9.
`Nc1cc([N+](=O)[O-])cc2oc(-c3ccccc3)cc12` gave TCR-CD3 inh -27.3, SIAE inh 3.2, HTRA1 inhibitor 45.4*, PRMT1 inh 8.4, ABHD4 inh 22.5 and HTRA1 conf 38.4*.
`COC(=O)[C@]12C[C@H](CC(=O)N3CCN(C(=O)c4ccco4)CC3)C(=O)N(Cc3ccc4c(c3)OCO4)C1=C[C@H](C(C)C)O[C@@H]2C1CC1` gave SIAE inh -2.6, PRMT1 inh 7.7 and ABHD4 inh 0.7.
`Fc1cccc2sc(Nc3nc4c(F)cccc4s3)nc12` gave TCR-CD3 inh -2.0, SIAE inh 0.0, HTRA1 inhibitor -7.8, PRMT1 inh -0.5 and ABHD4 inh 1.8.
For CCOC(=O)/C(C#N)=C/c1cc2cc(C)c(C)cc2nc1Cl the results were TCR-CD3 inh 1.4, SIAE inh 0.8, HTRA1 inhibitor -8.4, PRMT1 inh -0.3 and ABHD4 inh 3.3.
`CN=C1S/C(=C/c2cc(C)n(-c3ccc(Cl)cc3F)c2C)C(=O)N1C` gave SIAE inh 0.3, PRMT1 inh 2.0 and ABHD4 inh -4.2.
For CCN1CCCCC(NC(=O)c2ccccc2C)C1=O (stereo unspecified) the results were SIAE inh -1.0, PRMT1 inh -2.8 and ABHD4 inh 4.9.
For O=C(O)C1Nc2c(Cl)cc(Cl)c(Cl)c2C2C=CCC12 (stereo unspecified) the results were TCR-CD3 inh 7.7, SIAE inh 10.5, HTRA1 inhibitor 42.4*, PRMT1 inh 21.0, ABHD4 inh 17.8 and HTRA1 conf 38.0*.
Screening CCc1nnc2n1N=C(c1ccc(Cl)cc1)CS2 returned TCR-CD3 inh 5.4, SIAE inh 2.0, HTRA1 inhibitor 1.3, PRMT1 inh -0.4 and ABHD4 inh 1.5.
`Cc1cc(N/N=C/c2c[nH]c3ccccc23)c2ccccc2n1` gave TCR-CD3 inh -2.3, SIAE inh 14.5, HTRA1 inhibitor -4.3, PRMT1 inh -1.4 and ABHD4 inh -1.9.
`O=C(CCc1ccccc1)NC(c1cccs1)c1cc(Cl)c2cccnc2c1O` (stereo unspecified) gave TCR-CD3 inh -5.2, SIAE inh -0.1, HTRA1 inhibitor 48.8*, PRMT1 inh 4.3, ABHD4 inh -3.4 and HTRA1 conf 54.0*.
For CCCC(=O)NC(c1ccccc1)c1ccc2cccnc2c1O (stereo unspecified) the results were TCR-CD3 inh -7.8, SIAE inh 16.9, HTRA1 inhibitor 46.9*, PRMT1 inh -0.3, ABHD4 inh 14.7 and HTRA1 conf 45.0*.
C/C(CC(=O)Nc1ccc2ccccc2c1)=N\NC(=O)c1ccc(O)c(O)c1 was read as TCR-CD3 inh 18.9, SIAE inh 7.4, HTRA1 inhibitor 68.6*, PRMT1 inh -1.9, ABHD4 inh 9.3 and HTRA1 conf 84.0*.
